The record followed here is ChEMBL document CHEMBL2417548, “Design and synthesis of novel 3-substituted-indole derivatives as selective H3 receptor antagonists and potent free radical scavengers” (Bioorg Med Chem, 2013).

Active and inactive are the calls of the source. The rule behind the calls is not given here.

Data set [1] has as its target T1, Histamine H3 receptor (Homo sapiens, UniProt Q9Y5N1). In words: Antagonist activity at human histamine H3 receptor expressed in HEK293 cells assessed by forskolin induced cAMP response element activation after 5 hrs by luciferase reporter gene assay. The class given is functional, cell-based.
A short description of data set [2]: Antioxidant activity assessed as ABTS free radical scavenging activity after 6 mins by spectrophotometry. The class given is functional. In short, it runs like this: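 ABTS (7 mM in water) reacted with 2.45 mM potassium persulfate (final), held in dark at room temperature ≥18 h to form radical cation, then serially diluted. Antioxidant added, mixed by pipette bubbling; absorbance at 415 nm read 6 min after addition, equilibrated at 30 °C. Each treatment repeated three times; melatonin as comparator.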

Data set [3] deals with T2, hERG (KCNH2) (Homo sapiens, UniProt Q12809). In words: Inhibition of human ERG expressed in HEK293 cells assessed as membrane depolarization at 3 uM by patch-clamp method. It is filed as cell-based. The settings on record: HEK293 cells that express hERG. Background: Patch clamp records ionic current or voltage across a cell membrane.
In data set [4] the target is T1, Histamine H3 receptor. As to the kind of experiment: Displacement of […] from human histamine H3 receptor expressed in HEK293 cells after 90 to 120 mins by liquid scintillation counting. The class given is cell-based.
Data set [5] concerns the target Histamine H4 receptor (Homo sapiens) (UniProt Q9H3N8). In words: Antagonist activity at human histamine H4 receptor expressed in HEK293 cells assessed by forskolin induced cAMP response element activation after 5 hrs by luciferase reporter gene assay. The class given is functional, cell-based. A digest of the protocol: (§1)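 Stable HEK-293 lines co-transfected with human H1, H2 or H4 receptor plus pCRE-Luc (G418 800 µg/mL selection), grown overnight to 90–95% confluence. Cells got 10 µM forskolin plus graded compound concentrations with 5 µM histamine in serum-free DMEM, 5 h at 37 °C. Read-out was firefly luciferase. Triplicate points, three separate experiments.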
Background: In a reporter assay the amount or activity of a reporter protein is the signal.

Data set [6] deals with Histamine H1 receptor (Homo sapiens) (UniProt P35367). As to the kind of experiment: Antagonist activity at human histamine H1 receptor expressed in HEK293 cells assessed by forskolin induced cAMP response element activation after 5 hrs by luciferase reporter gene assay. It is filed as functional, cell-based. In short, it runs like this:
as §1

The target of data set [7] is Histamine H2 receptor (Homo sapiens) (UniProt P25021). In words: Antagonist activity at human histamine H2 receptor expressed in HEK293 cells assessed by forskolin induced cAMP response element activation after 5 hrs by luciferase reporter gene assay. It is filed as functional, cell-based. A digest of the protocol: as §1
The target of data set [8] is T2, hERG (KCNH2). As to the kind of experiment: Inhibition of human ERG expressed in HEK293 cells assessed as membrane depolarization at 100 nM by patch-clamp method. The class given is cell-based. The settings on record: HEK293 cells that express hERG.

T1 sequence (Q9Y5N1 whole entry): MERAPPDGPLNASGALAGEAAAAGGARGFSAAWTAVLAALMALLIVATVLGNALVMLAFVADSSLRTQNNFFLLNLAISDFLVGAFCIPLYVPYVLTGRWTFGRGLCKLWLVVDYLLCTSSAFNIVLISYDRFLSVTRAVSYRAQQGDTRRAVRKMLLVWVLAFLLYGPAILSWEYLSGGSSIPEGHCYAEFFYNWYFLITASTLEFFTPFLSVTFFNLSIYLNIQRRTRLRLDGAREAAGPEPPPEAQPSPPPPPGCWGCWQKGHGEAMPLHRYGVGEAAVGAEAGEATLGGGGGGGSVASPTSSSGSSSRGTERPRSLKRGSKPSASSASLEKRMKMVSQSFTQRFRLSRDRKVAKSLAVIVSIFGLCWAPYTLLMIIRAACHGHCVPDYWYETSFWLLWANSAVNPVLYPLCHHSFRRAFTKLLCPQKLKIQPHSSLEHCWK
T2 sequence (Q12809 whole entry): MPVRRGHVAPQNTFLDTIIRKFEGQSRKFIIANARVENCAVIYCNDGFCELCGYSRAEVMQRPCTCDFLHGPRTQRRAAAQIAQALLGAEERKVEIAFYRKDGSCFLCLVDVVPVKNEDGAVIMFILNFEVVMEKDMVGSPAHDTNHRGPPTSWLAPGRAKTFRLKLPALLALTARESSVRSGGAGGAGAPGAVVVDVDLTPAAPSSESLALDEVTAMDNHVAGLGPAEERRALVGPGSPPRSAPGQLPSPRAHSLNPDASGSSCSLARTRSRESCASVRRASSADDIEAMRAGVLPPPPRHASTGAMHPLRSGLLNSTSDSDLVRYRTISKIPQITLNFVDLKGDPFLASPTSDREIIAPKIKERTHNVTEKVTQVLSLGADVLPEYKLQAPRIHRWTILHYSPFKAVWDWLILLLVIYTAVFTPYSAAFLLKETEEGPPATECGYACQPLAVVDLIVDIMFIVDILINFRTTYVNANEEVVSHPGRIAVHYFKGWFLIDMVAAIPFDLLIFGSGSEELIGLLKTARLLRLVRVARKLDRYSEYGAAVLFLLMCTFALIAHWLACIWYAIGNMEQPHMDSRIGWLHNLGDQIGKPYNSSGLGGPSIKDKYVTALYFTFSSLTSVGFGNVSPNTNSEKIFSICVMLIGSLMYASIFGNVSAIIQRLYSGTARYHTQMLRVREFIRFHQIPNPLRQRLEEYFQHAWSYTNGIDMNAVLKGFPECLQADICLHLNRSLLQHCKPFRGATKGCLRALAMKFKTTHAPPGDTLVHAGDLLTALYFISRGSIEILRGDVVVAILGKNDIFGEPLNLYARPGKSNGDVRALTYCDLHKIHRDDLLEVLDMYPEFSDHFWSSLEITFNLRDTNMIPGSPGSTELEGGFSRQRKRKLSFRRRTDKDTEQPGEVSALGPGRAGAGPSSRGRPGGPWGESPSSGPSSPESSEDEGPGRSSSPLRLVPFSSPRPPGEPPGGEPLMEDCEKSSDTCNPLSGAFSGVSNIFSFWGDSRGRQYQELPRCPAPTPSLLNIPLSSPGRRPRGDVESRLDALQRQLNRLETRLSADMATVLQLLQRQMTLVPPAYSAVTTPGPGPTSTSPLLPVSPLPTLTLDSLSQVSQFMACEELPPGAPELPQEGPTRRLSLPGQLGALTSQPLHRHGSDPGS
Sequence of Histamine H1 receptor (Homo sapiens) (P35367 whole entry): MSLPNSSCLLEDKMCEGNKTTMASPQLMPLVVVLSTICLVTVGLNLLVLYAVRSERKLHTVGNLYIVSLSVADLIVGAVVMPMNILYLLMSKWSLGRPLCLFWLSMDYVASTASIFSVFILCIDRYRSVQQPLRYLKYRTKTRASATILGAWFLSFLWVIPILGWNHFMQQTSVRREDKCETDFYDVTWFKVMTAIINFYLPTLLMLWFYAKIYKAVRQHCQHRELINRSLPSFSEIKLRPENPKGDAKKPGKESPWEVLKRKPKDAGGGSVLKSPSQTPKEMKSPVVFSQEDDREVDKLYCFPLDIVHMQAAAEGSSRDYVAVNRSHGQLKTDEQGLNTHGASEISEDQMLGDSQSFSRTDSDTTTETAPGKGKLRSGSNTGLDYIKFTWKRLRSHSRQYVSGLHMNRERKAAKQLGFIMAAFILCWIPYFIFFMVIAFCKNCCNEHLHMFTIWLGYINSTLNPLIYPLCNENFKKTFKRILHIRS
Sequence of Histamine H4 receptor (Homo sapiens) (Q9H3N8 whole entry): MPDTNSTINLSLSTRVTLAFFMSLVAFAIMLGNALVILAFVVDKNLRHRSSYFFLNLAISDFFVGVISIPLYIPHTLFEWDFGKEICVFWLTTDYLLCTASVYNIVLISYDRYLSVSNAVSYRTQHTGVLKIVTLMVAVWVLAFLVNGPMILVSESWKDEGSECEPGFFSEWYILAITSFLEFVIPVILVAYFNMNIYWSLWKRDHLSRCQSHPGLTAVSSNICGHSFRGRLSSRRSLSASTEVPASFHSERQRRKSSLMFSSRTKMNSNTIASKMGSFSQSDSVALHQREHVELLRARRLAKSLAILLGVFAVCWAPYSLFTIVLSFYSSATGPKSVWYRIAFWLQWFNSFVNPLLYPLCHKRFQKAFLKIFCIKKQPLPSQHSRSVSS
Sequence of Histamine H2 receptor (Homo sapiens) (P25021 whole entry): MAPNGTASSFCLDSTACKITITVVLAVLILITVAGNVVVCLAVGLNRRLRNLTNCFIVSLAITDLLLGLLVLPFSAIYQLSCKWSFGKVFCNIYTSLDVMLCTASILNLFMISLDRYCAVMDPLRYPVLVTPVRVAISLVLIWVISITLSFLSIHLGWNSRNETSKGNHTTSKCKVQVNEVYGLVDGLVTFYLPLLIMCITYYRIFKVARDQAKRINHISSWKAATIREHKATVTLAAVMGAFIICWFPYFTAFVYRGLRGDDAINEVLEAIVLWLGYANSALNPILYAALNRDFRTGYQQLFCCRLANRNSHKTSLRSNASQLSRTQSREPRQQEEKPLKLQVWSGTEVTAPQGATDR

As to `c1ccc2c(CNc3ccc(CN4CCCCC4)cc3)c[nH]c2c1`, inhibition in data set [1] was half-maximal at 540 nM (IC50).
Turning to `O=C(Cc1c[nH]c2ccccc12)Nc1ccc(CN2CCOCC2)cc1`, the IC50 – broadly, the concentration that gives 50% inhibition – in data set [2] is 4710 nM; in data set [1], 2190 nM. For the same compound, the inhibition (usually the relative decrease from the control value, in per cent) at 3 µM in data set [3] came out at 6%.
With `O=C(CCc1c[nH]c2ccccc12)Nc1ccc(CN2CCCCC2)cc1`, the half-maximal inhibitory concentration (IC50) in data set [1] was more than 10000 nM.
As for `COc1ccc2[nH]cc(CCNC(C)=O)c2c1` [MELATONIN], the IC50 in data set [2] is 1920 nM.
Turning to `O=C(Cc1c[nH]c2ccccc12)Oc1ccc(CN2CCOCC2)cc1`, the values for the IC50 in data set [2] and in data set [1] were 5320 nM and 790 nM, respectively. The inhibition at 3 µM in data set [3] stood at 12%.
In data set [1], `CCN(CC)Cc1ccc(NC(=O)Cc2c[nH]c3ccccc23)cc1` had an IC50 of 3500 nM.
For `c1ccc2c(CCNc3ccc(CN4CCCC4)cc3)c[nH]c2c1`, the inhibition at 3 µM in data set [3] amounted to 73%. This compound came in with an IC50 in data set [1] of 180 nM.
`O=C(CCc1c[nH]c2ccccc12)Oc1ccc(CN2CCCC2)cc1` displayed a 50% inhibitory concentration (IC50) in data set [1] of more than 10000 nM.
`CCN(CC)Cc1ccc(NC(=O)CCc2c[nH]c3ccccc23)cc1` had an IC50 in data set [1] of more than 10000 nM.
Still for that read-out and setting: then `O=C(Nc1ccc(CN2CCCCC2)cc1)c1c[nH]c2ccccc12`, with 1210 nM.
As for `c1ccc2c(CCNc3ccc(CN4CCCCC4)cc3)c[nH]c2c1`, the inhibition at 3 µM in data set [3] was 87%. The compound also gave an IC50 in data set [1] of 80 nM.
Take `O=C(CCc1c[nH]c2ccccc12)Nc1ccc(CN2CCOCC2)cc1`: the IC50 in data set [1] was more than 10000 nM.
The compound `O=C(Cc1c[nH]c2ccccc12)Nc1ccc(CN2CCCCC2)cc1` registered an IC50 in data set [1] of 2840 nM.
The same measure, in the same setting: then `CCN(CC)Cc1ccc(OC(=O)Cc2c[nH]c3ccccc23)cc1`, with 4610 nM.
Regarding `c1ccc2c(CCNc3ccc(CN4CCOCC4)cc3)c[nH]c2c1`, the half-maximal inhibitory concentration (IC50) in data set [2] came to 3050 nM; in data set [1], 49 nM. For the same compound, the affinity in data set [4], expressed as Ki, was 4.26 nM. Also, the inhibition at 3 µM in data set [3] amounted to 54%. For the same compound, the result in data set [5], in data set [6] and in data set [7] was inactive.
On to `c1ccc2c(CCCNc3ccc(CN4CCOCC4)cc3)c[nH]c2c1`, for which, in data set [1], the IC50 came to 490 nM.
Compound `O=C(Oc1ccc(CN2CCCCC2)cc1)c1c[nH]c2ccccc12` registered an IC50 in data set [1] of 2030 nM.
The compound `O=C(Cc1c[nH]c2ccccc12)Oc1ccc(CN2CCCCC2)cc1` gave an IC50 in data set [1] of 1040 nM.
Compound `CCN(CC)Cc1ccc(NCCc2c[nH]c3ccccc23)cc1` registered an IC50 in data set [1] of 290 nM.
`O=C(Cc1c[nH]c2ccccc12)Nc1ccc(CN2CCCC2)cc1`: the IC50 in data set [1] came out at 1370 nM.
Same read-out and setting: then `O=C(CCc1c[nH]c2ccccc12)Oc1ccc(CN2CCOCC2)cc1`, with more than 10000 nM; and `O=C(CCc1c[nH]c2ccccc12)Oc1ccc(CN2CCCCC2)cc1`, with more than 10000 nM.
Same read-out and setting: with `O=C(Cc1c[nH]c2ccccc12)Oc1ccc(CN2CCCC2)cc1` the figure was 2460 nM.
The same measure, in the same setting: then `O=C(CCc1c[nH]c2ccccc12)Nc1ccc(CN2CCCC2)cc1`, with more than 10000 nM.
Regarding `COc1cc(N)c(Cl)cc1C(=O)NC1CCN(CCCOc2ccc(F)cc2)CC1OC` (stereo not drawn) [CISAPRIDE], in data set [8], the inhibition at 0.1 µM amounted to 89%.
`CCN(CC)Cc1ccc(OC(=O)CCc2c[nH]c3ccccc23)cc1` displayed an IC50 in data set [1] of more than 10000 nM.
